Data on eleven compounds can be found in ChEMBL document CHEMBL1154123, “Targeted isolation and structure elucidation of stilbene glycosides from the bark of Lysidice brevicalyx Wei guided by biological and chemical screening” (J Nat Prod, 2008).

Experiment [1] is described as follows: Antioxidant activity against ferrous ion-induced lipid peroxidation in liver microsomes assessed as inhibition rate at 10 uM by TBA method in presence of cysteine. Details: scale not given: the % may be the effect or the level left. Format: functional. The settings on record: Microsome. A digest of the protocol:
(§1)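 Liver microsomal protein (1.0 mg in 1 mL 0.1 M PBS, pH 7.4) incubated with […] cysteine and test sample at 37 °C for 15 min; peroxidation initiated with 0.05 mM FeSO4. Stopped with 20% trichloroacetic acid, centrifuged, supernatant heated with 0.67% TBA 10 min at 100 °C. MDA read at 532 nm; inhibition rate calculated against Fe2+-cysteine and solvent-only controls. Vitamin E positive control.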
(In general: Liver microsomes are a subcellular fraction often used to study metabolism.)

The nature of experiment [2]: Antioxidant activity against ferrous ion-induced lipid peroxidation in liver microsomes assessed as inhibition rate at 100 uM by TBA method in presence of cysteine. The class given is functional. Details: scale not given: the % may be the effect or the level left. The settings on record: Microsome. A digest of the protocol:
as §1

The structures appear in SMILES notation.

In the case of `C[C@@H]1O[C@@H](O[C@H]2[C@H](Oc3cc(O)cc(/C=C\c4ccc(O)cc4)c3)O[C@H](CO)[C@@H](O)[C@@H]2O)[C@H](O)[C@H](O)[C@H]1O`, the results for the Activity in experiment [1] and in experiment [2] were 11% and 10%, respectively.
In the case of `C[C@@H]1O[C@@H](OC[C@H]2O[C@@H](Oc3cc(O)cc(/C=C\c4ccc(O)cc4)c3)[C@H](O)[C@@H](O)[C@@H]2O)[C@H](O)[C@H](O)[C@H]1O`, the Activity amounted to 0% in experiment [1] and 15% in experiment [2].
In the same order, the values of `OC[C@H]1O[C@@H](O[C@H]2[C@H](Oc3cc(O)cc(/C=C/c4ccc(O)cc4)c3)OC[C@@H](O)[C@@H]2O)[C@H](O)[C@@H](O)[C@@H]1O` are 5% and 29%.
`C[C@@H]1O[C@@H](OC[C@H]2O[C@@H](Oc3cc(O)cc(/C=C\c4ccc(O)cc4)c3)[C@H](O[C@@H]3O[C@@H](C)[C@H](O)[C@@H](O)[C@H]3O)[C@@H](O)[C@@H]2O)[C@H](O)[C@H](O)[C@H]1O`: the Activity in experiment [1] is 8%; in experiment [2], 25%.
As to `C[C@@H]1O[C@@H](OC[C@H]2O[C@@H](Oc3cc(O)cc(/C=C/c4ccc(O)cc4)c3)[C@H](O[C@@H]3O[C@@H](C)[C@H](O)[C@@H](O)[C@H]3O)[C@@H](O)[C@@H]2O)[C@H](O)[C@H](O)[C@H]1O`, the Activity turned out to be 5% in experiment [1] and 39% in experiment [2].
The like results for `COc1ccc(CCN(C)CCCC(C#N)(c2ccc(OC)c(OC)c2)C(C)C)cc1OC` (configuration not stated) were, in that order, 33% and 81%.
As to `OC[C@H]1O[C@@H](Oc2cc(O)cc(/C=C/c3ccc(O)cc3)c2)[C@H](O)[C@@H](O)[C@@H]1O`, the Activity in experiment [1] amounted to 29%; in experiment [2], 100%.
As for `C[C@@H]1O[C@@H](OC[C@H]2O[C@@H](Oc3cc(O)cc(/C=C/c4ccc(O)cc4)c3)[C@H](O)[C@@H](O)[C@@H]2O)[C@H](O)[C@H](O)[C@H]1O`, the Activity in experiment [1] amounted to 11%; in experiment [2], 31%.
For `C[C@@H]1O[C@@H](O[C@H]2[C@H](Oc3cc(O)cc(/C=C/c4ccc(O)cc4)c3)OC[C@@H](O)[C@@H]2O)[C@H](O)[C@H](O)[C@H]1O`, the Activity in experiment [1] was found to be 6%; in experiment [2], 67%.
As for `Oc1ccc(/C=C/c2cc(O)cc(O[C@@H]3O[C@H](CO[C@@H]4OC[C@@H](O)[C@H](O)[C@H]4O)[C@@H](O)[C@H](O)[C@H]3O)c2)cc1`, the results for the Activity in experiment [1] and in experiment [2] were 4% and 21%, respectively.
In the case of `C[C@@H]1O[C@@H](O[C@H]2[C@H](Oc3cc(O)cc(/C=C/c4ccc(O)cc4)c3)O[C@H](CO)[C@@H](O)[C@@H]2O)[C@H](O)[C@H](O)[C@H]1O`, the results for the Activity in experiment [1] and in experiment [2] were 9% and 39%, respectively.
